This note sets out measurements from ChEMBL document CHEMBL4811311, “Ferulic acid amide derivatives with varying inhibition of amyloid-β oligomerization and fibrillization” (Bioorg Med Chem, 2021).

For assay [1], the target named is T1, Amyloid-beta precursor protein (Homo sapiens, UniProt P05067). Description: Inhibition of human biotinylated amyloid beta (1 to 42) oligomerization assessed as decrease in oligomer abundance measured after 1 hr by ELISA. A general note: In an ELISA, binding on a coated surface is turned into a signal by an enzyme label.
Assay [2] has as its target T1, Amyloid-beta precursor protein. Description: Inhibition of human amyloid beta (1 to 40) fibrillization at 100 uM measured every 15 mins for 100 hrs by Thioflavin-T fluorescence assay relative to control. Put shortly:
(§1)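 Aβ40 monomerized in HFIP (1 mg/mL), dried under argon, diluted to 20 μM final in 20 mM Tris, 8 μM ThT, 0.3 M NaCl, pH 7.4. Compounds added in DMSO, triplicate; DMSO-only control taken as 100% aggregation. ThT fluorescence (ex 450/em 482 nm) read every 15 min for ~100 h; percent inhibition versus control, averaged over three independent samples.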

For assay [3] the target is unchanged. Description: Inhibition of human amyloid beta (1 to 40) fibrillization at 20 uM measured every 15 mins for 100 hrs by Thioflavin-T fluorescence assay relative to control. Put shortly: as §1

T1 sequence (P05067 whole entry): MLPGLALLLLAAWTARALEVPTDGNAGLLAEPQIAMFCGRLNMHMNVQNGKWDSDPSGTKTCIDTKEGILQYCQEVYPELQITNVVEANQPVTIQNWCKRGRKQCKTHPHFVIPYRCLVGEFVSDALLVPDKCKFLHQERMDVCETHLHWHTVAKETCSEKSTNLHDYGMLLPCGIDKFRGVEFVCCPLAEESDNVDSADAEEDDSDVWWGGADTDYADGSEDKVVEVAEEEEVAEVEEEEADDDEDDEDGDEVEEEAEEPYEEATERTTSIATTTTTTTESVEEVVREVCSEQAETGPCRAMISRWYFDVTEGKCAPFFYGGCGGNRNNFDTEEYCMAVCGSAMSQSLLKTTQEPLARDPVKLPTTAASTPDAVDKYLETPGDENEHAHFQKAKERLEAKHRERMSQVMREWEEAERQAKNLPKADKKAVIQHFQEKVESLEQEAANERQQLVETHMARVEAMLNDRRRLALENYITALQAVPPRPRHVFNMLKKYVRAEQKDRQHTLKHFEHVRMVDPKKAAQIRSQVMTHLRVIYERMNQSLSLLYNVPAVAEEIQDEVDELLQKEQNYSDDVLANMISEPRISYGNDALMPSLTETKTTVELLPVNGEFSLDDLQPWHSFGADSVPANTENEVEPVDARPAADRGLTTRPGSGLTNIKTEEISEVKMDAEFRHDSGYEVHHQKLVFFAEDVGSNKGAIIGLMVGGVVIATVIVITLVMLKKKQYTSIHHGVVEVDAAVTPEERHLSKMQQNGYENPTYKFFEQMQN

Broadly, the IC50 is the concentration that gives 50% inhibition. The term inhibition denotes the percentage by which the read-out fell short of the control. Low values mean a weak effect, high ones a strong effect. With `COc1cc(/C=C/C(O)C(F)(F)F)ccc1OCc1ccccc1` (stereo not given), the IC50 result in assay [1] is given as “Not Active”. For the same molecule, the inhibition turned out to be 44.1% in assay [2] and 0% in assay [3].

For `COc1cc(-c2cncn2Cc2ccccc2)ccc1OCc1ccccc1`, in assay [1], the IC50 entry is “Not Active”. For the same molecule, the inhibition in assay [2] is 27.5%; in assay [3] it was 2.21%.

For `COc1cc(/C=C/C(=O)NCCC(=O)NCCOc2ccccc2)ccc1OCc1ccccc1`, the IC50 in assay [1] (read-out: IC50) was found to be 17.9 µM.

For `CCN(CC)C(=O)/C=C/c1ccc(OCc2ccccc2)c(OC)c1`, the IC50 in assay [1] (read-out: IC50) stood at 39.3 µM. Moreover, the inhibition in assay [2] worked out at 0%.

Take `COc1cc(/C=C/C(=O)N2CCC[C@@H]2C(=O)NCCOc2ccccc2)ccc1OCc1ccccc1`: the IC50 in assay [1] (read-out: IC50) was 16.8 µM.

As to `COc1cc(/C=C/C(=O)NCCC(=O)NCc2ccccc2)ccc1OCc1ccccc1`, the half-inhibitory concentration (IC50) in assay [1] (read-out: IC50) is 81.6 µM.

Turning to `COc1cc(/C=C/C(=O)NCCOc2ccccc2)ccc1OCc1ccccc1`, the IC50 result in assay [1] was “Not Active”.

On to `CCCN(CCC)C(=O)/C=C/c1ccc(OC)c(OC)c1`, for which the IC50 in assay [1] (read-out: IC50) came to 45.3 µM.

As to `COc1cc(/C=C/C(=O)Nc2nnn[nH]2)ccc1OCc1ccccc1`, the IC50 in assay [1] (read-out: IC50) stood at 98.5 µM. In assay [2], this molecule gave an inhibition of 0%.

Consider `COc1ccc(CNC(=O)[C@@H]2CCCN2C(=O)/C=C/c2ccc(OCc3ccccc3)c(OC)c2)cc1`, for which the IC50 in assay [1] (read-out: IC50) is 19.2 µM.

On to `COc1cc(/C=C/C(=O)N2CC(F)(F)C2)ccc1OCc1ccccc1`, for which the IC50 in assay [1] (read-out: IC50) is 107 µM.

`CCN(CC)C(=O)/C=C/c1ccc(O)c(OC)c1`: the IC50 in assay [1] (read-out: IC50) turned out to be 205 µM.

Consider `CCCN(CCC)C(=O)/C=C/c1ccc(OCc2cc(OC)cc(OC)c2)c(OC)c1`, for which the concentration for half-maximal inhibition (IC50) result in assay [1] was “Not Active”.

In the case of `COc1cc(/C=C/c2cnco2)ccc1OCc1ccccc1`, in assay [1], the IC50 entry was “Not Active”.

Regarding `COc1cc(/C=C/C(=O)O)ccc1O` [FERULATE], the IC50 in assay [1] (read-out: IC50) was found to be 226 µM. Besides, the results for the inhibition in assay [2] and in assay [3] were 36.8% and 9.75%, respectively.

`COc1cc([C@H]2C[C@@H]2C(=O)N2CCCCC2)ccc1OCc1ccccc1`: in assay [1] (read-out: IC50), the IC50 stood at 18.7 µM. In addition, the inhibition in assay [2] was 13.3%; in assay [3] it was 0%.

Regarding `COc1cc(/C=C/C(=O)N2CC(C(=O)N3CCOCC3)C2)ccc1OCc1ccccc1`, in assay [1] (read-out: IC50), the IC50 amounted to 35.7 µM.

In the case of `COc1cc(/C=C/C(=O)NCCC(=O)N2CCCCC2)ccc1OCc1ccccc1`, in assay [1] (read-out: IC50), the IC50 amounted to 8.17 µM.

With `COc1cc(/C=C/C(=O)N2CCC[C@H]2C(=O)NCc2ccccc2)ccc1OCc1ccccc1`, the IC50 in assay [1] (read-out: IC50) was determined as 18.7 µM.

Turning to `COc1cc(/C=C/C(=O)NCc2ccccc2)ccc1OCc1ccccc1`, in assay [1], the IC50 entry is listed as “Not Active”.

In the case of `CCN(CC)C(=O)C1CN(C(=O)/C=C/c2ccc(OCc3ccccc3)c(OC)c2)C1`, in assay [1] (read-out: IC50), the IC50 came to 12.8 µM.

In the case of `COc1cc(/C=C/C(=O)N(C)OC)ccc1OCc1ccccc1`, in assay [1] (read-out: IC50), the IC50 stood at 79.9 µM.

As for `CCCN(CCC)C(=O)/C=C/c1ccc(OCc2cc(F)cc(F)c2)c(OC)c1`, in assay [1], the 50% inhibitory concentration (IC50) entry is “Not Active”.

On to `COc1cc(/C=C/C(=O)N2CC(C(=O)NCc3ccc(F)cc3)C2)ccc1OCc1ccccc1`, for which the IC50 in assay [1] (read-out: IC50) amounted to 3.65 µM.

In the case of `CCCN(CCC)C(=O)/C=C/c1ccc(O)c(OC)c1`, the half-maximal inhibitory concentration (IC50) in assay [1] (read-out: IC50) turned out to be 98.8 µM.

On to `COc1cc(/C=C/CN2CCCCC2)ccc1OCc1ccccc1`, for which the half-inhibitory concentration (IC50) in assay [1] (read-out: IC50) was 10.6 µM. Moreover, the inhibition in assay [2] came to 22.3%; in assay [3], 0.29%.

Take `COc1cc(-c2cncn2CCC(=O)NCCOc2ccccc2)ccc1OCc1ccccc1`: the 50% inhibitory concentration (IC50) in assay [1] (read-out: IC50) was determined as 7.76 µM. The results for the inhibition in assay [2] and in assay [3] were 13.8% and 5.98%, respectively.

`CCN(CC)C(=O)/C=C/c1ccc(OCc2cscn2)c(OC)c1`: the IC50 result in assay [1] was “Not Active”.

Consider `COc1cc(/C=C/C(=O)N2CC(C(=O)NCCOc3ccccc3)C2)ccc1OCc1ccccc1`, for which, in assay [1] (read-out: IC50), the IC50 stood at 1.8 µM. Also, the inhibition in assay [2] came to 20.6%; in assay [3], 5.5%.

On to `COc1ccc(CNC(=O)C2CN(C(=O)/C=C/c3ccc(OCc4ccccc4)c(OC)c3)C2)cc1`, for which the IC50 in assay [1] (read-out: IC50) came out at 4.78 µM.

As to `CCN(CC)C(=S)/C=C/c1ccc(OCc2ccccc2)c(OC)c1`, the IC50 entry in assay [1] is on record as “Not Active”.

Regarding `COc1cc(/C=C/C(=O)N2CC(C(=O)NCc3ccco3)C2)ccc1OCc1ccccc1`, in assay [1] (read-out: IC50), the IC50 amounted to 3.61 µM.

Consider `CCN(CC)C(=O)CCc1ccc(OCc2ccccc2)c(OC)c1`, for which, in assay [1] (read-out: IC50), the IC50 is 34.9 µM. The same molecule showed an inhibition in assay [2] of 6.49%.

Regarding `COc1cc(/C=C/c2nnn[nH]2)ccc1OCc1ccccc1`, the IC50 result in assay [1] is reported as “Not Active”. In assay [2], the inhibition was 9.56%.

For `COc1cc(/C=C/C(=O)N2CC(C(=O)N3CCCCC3)C2)ccc1OCc1ccccc1`, in assay [1] (read-out: IC50), the IC50 turned out to be 10.6 µM.

As for `COc1cc(-c2cncn2CCC(=O)NCCc2ccccc2)ccc1OCc1ccccc1`, the IC50 in assay [1] (read-out: IC50) turned out to be 9.91 µM. Also, in assay [2], the inhibition turned out to be 0%.

As for `COc1cc(/C=C/C(=O)N2CCN(c3ccccc3)CC2)ccc1OCc1ccccc1`, in assay [1], the half-inhibitory concentration (IC50) entry is on record as “Not Active”.

With `CCN(CC)C(=O)/C=C/c1ccc(OS(=O)(=O)c2ccc(C)cc2)c(OC)c1`, the IC50 in assay [1] (read-out: IC50) came to 10.6 µM. The inhibition came out at 3.62% in assay [2] and 1.95% in assay [3].

With `CCN(CC)C(=O)/C=C/c1ccc(OCc2cccnc2)c(OC)c1`, the IC50 result in assay [1] is “Not Active”.

For the molecule `COc1cc(/C=C/C(=O)N2CCCC2)ccc1OCc1ccccc1`, in assay [1] (read-out: IC50), the IC50 came out at 65.1 µM.

With `COc1cc([C@H]2C[C@@H]2C(=O)N(C)C)ccc1OCc1ccccc1`, in assay [1] (read-out: IC50), the IC50 came out at 45.8 µM. Also, the inhibition in assay [2] stood at 8.81%.

Take `COc1cc(/C=C/C(=O)N2CC(C(=O)NCc3ccccc3)C2)ccc1OCc1ccccc1`: the IC50 in assay [1] (read-out: IC50) was 3.13 µM. Further, the inhibition in assay [2] is 48.2%; in assay [3], 14.8%.

Take `COc1ccc(CNC(=O)CCNC(=O)/C=C/c2ccc(OCc3ccccc3)c(OC)c2)cc1`: the IC50 in assay [1] (read-out: IC50) turned out to be 54.2 µM.

On to `CCN(CC)C(=O)/C=C/c1ccc(O)c(O)c1`, for which the half-maximal inhibitory concentration (IC50) in assay [1] (read-out: IC50) stood at 119 µM. For the same molecule, the inhibition is 91.9% in assay [2] and 73.1% in assay [3].

For `COc1cc(/C=C/C(=O)N2CCC[C@H]2C(=O)N2CCCCC2)ccc1OCc1ccccc1`, in assay [1] (read-out: IC50), the IC50 came to 17.1 µM.

With `CCCN(CCC)C(=O)/C=C/c1ccc(OCc2ccccc2)c(OC)c1`, in assay [1] (read-out: IC50), the IC50 is 12.4 µM. The inhibition in assay [2] turned out to be 17%; in assay [3] it was 9.35%.

Turning to `CCCN(CCC)C(=O)/C=C/c1ccc(OCCCOc2ccccc2)c(OC)c1`, the IC50 entry in assay [1] was “Not Active”.

With `COc1cc(/C=C/C(=O)N2CCC[C@@H]2C(=O)NCc2ccccc2)ccc1OCc1ccccc1`, the IC50 in assay [1] (read-out: IC50) came out at 17.8 µM.

Consider `COc1cc(/C=C/C(=O)NCc2ccco2)ccc1OCc1ccccc1`, for which the IC50 result in assay [1] is reported as “Not Active”.

In the case of `COc1cc(/C=C/C(=O)N2CCOCC2)ccc1OCc1ccccc1`, the IC50 in assay [1] (read-out: IC50) was found to be 78.1 µM.

Consider `COc1cc(/C=C/C(=O)N2CCCCC2)ccc1OCc1ccccc1`, for which the IC50 in assay [1] (read-out: IC50) is 27.9 µM. The inhibition in assay [2] was found to be 13.4%; in assay [3] it was 7.28%.

For `COc1cc(/C=C/C(=O)N2CC(C(=O)N3CC(F)(F)C3)C2)ccc1OCc1ccccc1`, the 50% inhibitory concentration (IC50) in assay [1] (read-out: IC50) was 21.8 µM.

For `COc1cc(/C=C/C(=O)N(C)C)ccc1OCc1ccccc1`, the IC50 in assay [1] (read-out: IC50) stood at 24.6 µM. This molecule yielded an inhibition in assay [2] of 0%.

In the case of `COc1cc(/C=C/C(=O)N2CCC[C@H]2C(=O)NCCOc2ccccc2)ccc1OCc1ccccc1`, the IC50 in assay [1] (read-out: IC50) stood at 8.59 µM.
